Tests used:
Assay type in all cases: functional
Settings in all cases: read-out: GI
MOLT-4 = assay: Growth inhibition of human MOLT-4 cells at 10 uM incubated for 48 hrs by sulforhodamine B assay relative to control
Outline: (§1)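 NCI one-dose screen. Cells grown in RPMI 1640 with 5% FBS and 2 mM L-glutamine, plated and incubated 24 h at 37 °C, 5% CO2. DMSO-dissolved drug added, then 48 h further incubation. Adherent cells fixed with cold TCA, suspension cells fixed after settling. Stained with 0.4% SRB, absorbance read at 515 nm. Reported as percent growth relative to no-drug control and time-zero cell number.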

T47D = assay: Growth inhibition of human T47D cells at 10 uM incubated for 48 hrs by sulforhodamine B assay relative to control
Outline: (§2)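 NCI one-dose screen across a 59-line panel. Cells were grown in RPMI 1640 with 5% FBS and 2 mM L-glutamine, plated and pre-incubated 24 h, then exposed to drug for 48 h at 37 °C, 5% CO2. Adherent cells were fixed with cold TCA (10% final), stained with 0.4% SRB in 1% acetic acid and read at 515 nm. Result is percent growth relative to no-drug control and time-zero cell count.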

NCI-H322M = assay: Growth inhibition of human NCI-H322M cells at 10 uM incubated for 48 hrs by sulforhodamine B assay relative to control; outline: as §1
HL-60(TB) = assay: Growth inhibition of human HL-60(TB) cells at 10 uM incubated for 48 hrs by sulforhodamine B assay relative to control
Outline: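 NCI-60 one-dose screen: same culture, 48 h drug exposure and SRB read-out. Reported as percent growth relative to no-drug control and to time-zero cell number; 0–100 means growth inhibition, below 0 means lethality.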

SNB-75 = assay: Growth inhibition of human SNB-75 cells at 10 uM incubated for 48 hrs by sulforhodamine B assay relative to control; outline: as §1
M14 = assay: Growth inhibition of human M14 cells at 10 uM incubated for 48 hrs by sulforhodamine B assay relative to control
Outline: (§3)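 NCI-60 single-dose screen. Cells were grown in RPMI 1640 with 5% FBS and 2 mM L-glutamine and plated 24 h before drug addition. Compound was added at one concentration in DMSO-derived medium and incubated for 48 h at 37 °C in 5% CO2. Read-out was SRB protein stain at 515 nm. Result is percent growth versus the no-drug control and the time-zero cell count; values below 0 indicate lethality.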

OVCAR-4 = assay: Growth inhibition of human OVCAR-4 cells at 10 uM incubated for 48 hrs by sulforhodamine B assay relative to control; outline: as §1
UO-31 = assay: Growth inhibition of human UO-31 cells at 10 uM incubated for 48 hrs by sulforhodamine B assay relative to control; outline: as §2
NCI-H226 = assay: Growth inhibition of human NCI-H226 cells at 10 uM incubated for 48 hrs by sulforhodamine B assay relative to control; outline: as §1
SK-MEL-28 = assay: Growth inhibition of human SK-MEL-28 cells at 10 uM incubated for 48 hrs by sulforhodamine B assay relative to control; outline: as §1
NCI/ADR-RES = assay: Growth inhibition of human NCI/ADR-RES cells at 10 uM incubated for 48 hrs by sulforhodamine B assay relative to control; outline: as §1
MCF7 = assay: Growth inhibition of human MCF7 cells at 10 uM incubated for 48 hrs by sulforhodamine B assay relative to control; outline: as §3
HOP-92 = assay: Growth inhibition of human HOP-92 cells at 10 uM incubated for 48 hrs by sulforhodamine B assay relative to control; outline: as §3
UACC-62 = assay: Growth inhibition of human UACC-62 cells at 10 uM incubated for 48 hrs by sulforhodamine B assay relative to control; outline: as §2
OVCAR-3 = assay: Growth inhibition of human OVCAR-3 cells at 10 uM incubated for 48 hrs by sulforhodamine B assay relative to control; outline: as §1
NCI-H522 = assay: Growth inhibition of human NCI-H522 cells at 10 uM incubated for 48 hrs by sulforhodamine B assay relative to control; outline: as §1
A498 = assay: Growth inhibition of human A498 cells at 10 uM incubated for 48 hrs by sulforhodamine B assay relative to control; outline: as §2
OVCAR-5 = assay: Growth inhibition of human OVCAR-5 cells at 10 uM incubated for 48 hrs by sulforhodamine B assay relative to control; outline: as §1
PC-3 = assay: Growth inhibition of human PC-3 cells at 10 uM incubated for 48 hrs by sulforhodamine B assay relative to control; outline: as §1
SNB-19 = assay: Growth inhibition of human SNB-19 cells at 10 uM incubated for 48 hrs by sulforhodamine B assay relative to control; outline: as §1
SK-MEL-2 = assay: Growth inhibition of human SK-MEL-2 cells at 10 uM incubated for 48 hrs by sulforhodamine B assay relative to control; outline: as §1
MDA-MB-435 = assay: Growth inhibition of human MDA-MB-435 cells at 10 uM incubated for 48 hrs by sulforhodamine B assay relative to control; outline: as §3
MDA-MB-231 = assay: Growth inhibition of human MDA-MB-231 cells at 10 uM incubated for 48 hrs by sulforhodamine B assay relative to control; outline: as §3
SK-OV-3 = assay: Growth inhibition of human SK-OV-3 cells at 10 uM incubated for 48 hrs by sulforhodamine B assay relative to control; outline: as §1
COLO 205 = assay: Growth inhibition of human COLO 205 cells at 10 uM incubated for 48 hrs by sulforhodamine B assay relative to control; outline: as §3
Malme-3M = assay: Growth inhibition of human Malme-3M cells at 10 uM incubated for 48 hrs by sulforhodamine B assay relative to control; outline: as §1
BT-549 = assay: Growth inhibition of human BT-549 cells at 10 uM incubated for 48 hrs by sulforhodamine B assay relative to control; outline: as §3
SN12C = assay: Growth inhibition of human SN12C cells at 10 uM incubated for 48 hrs by sulforhodamine B assay relative to control; outline: as §1
LOX IMVI = assay: Growth inhibition of human LOX IMVI cells at 10 uM incubated for 48 hrs by sulforhodamine B assay relative to control; outline: as §3
SF-295 = assay: Growth inhibition of human SF-295 cells at 10 uM incubated for 48 hrs by sulforhodamine B assay relative to control; outline: as §1
SF-268 = assay: Growth inhibition of human SF-268 cells at 10 uM incubated for 48 hrs by sulforhodamine B assay relative to control; outline: as §1
HOP-62 = assay: Growth inhibition of human HOP-62 cells at 10 uM incubated for 48 hrs by sulforhodamine B assay relative to control; outline: as §3
K562 = assay: Growth inhibition of human K562 cells at 10 uM incubated for 48 hrs by sulforhodamine B assay relative to control; outline: as §3
Hs-578T = assay: Growth inhibition of human HS-578T cells at 10 uM incubated for 48 hrs by sulforhodamine B assay relative to control; outline: as §3
NCI-H23 = assay: Growth inhibition of human NCI-H23 cells at 10 uM incubated for 48 hrs by sulforhodamine B assay relative to control; outline: as §1
IGROV-1 = assay: Growth inhibition of human IGROV-1 cells at 10 uM incubated for 48 hrs by sulforhodamine B assay relative to control; outline: as §3

| Structure (SMILES) | inhibition of growth at 10 µM (MOLT-4) [%] | inhibition of growth at 10 µM (T47D) [%] | inhibition of growth at 10 µM (NCI-H322M) [%] | inhibition of growth at 10 µM (HL-60(TB)) [%] | inhibition of growth at 10 µM (SNB-75) [%] | inhibition of growth at 10 µM (M14) [%] | inhibition of growth at 10 µM (OVCAR-4) [%] | inhibition of growth at 10 µM (UO-31) [%] | inhibition of growth at 10 µM (NCI-H226) [%] | inhibition of growth at 10 µM (SK-MEL-28) [%] | inhibition of growth at 10 µM (NCI/ADR-RES) [%] | inhibition of growth at 10 µM (MCF7) [%] | inhibition of growth at 10 µM (HOP-92) [%] | inhibition of growth at 10 µM (UACC-62) [%] | inhibition of growth at 10 µM (OVCAR-3) [%] | inhibition of growth at 10 µM (NCI-H522) [%] | inhibition of growth at 10 µM (A498) [%] | inhibition of growth at 10 µM (OVCAR-5) [%] | inhibition of growth at 10 µM (PC-3) [%] | inhibition of growth at 10 µM (SNB-19) [%] | other results |
| --- | --- | --- | --- | --- | --- | --- | --- | --- | --- | --- | --- | --- | --- | --- | --- | --- | --- | --- | --- | --- | --- |
| COc1cc2nc(-c3ccc(C(F)(F)F)cc3)cc(OCCN3CCCC3)c2cc1OC | 13 | 13 | 13 | 13 | 13 | 13 | 13 | 13 | 13 | 13 | 13 | 13 | 13 | 13 | 13 | 13 | 13 | 13 | 13 | 13 | inhibition of growth at 10 µM (SK-MEL-2): 13%; inhibition of growth at 10 µM (MDA-MB-435): 13%; inhibition of growth at 10 µM (MDA-MB-231): 13%; inhibition of growth at 10 µM (SK-OV-3): 13%; inhibition of growth at 10 µM (COLO 205): 13%; inhibition of growth at 10 µM (Malme-3M): 13%; inhibition of growth at 10 µM (BT-549): 13%; inhibition of growth at 10 µM (SN12C): 13%; inhibition of growth at 10 µM (LOX IMVI): 13%; inhibition of growth at 10 µM (SF-295): 13%; inhibition of growth at 10 µM (SF-268): 13%; inhibition of growth at 10 µM (HOP-62): 13%; inhibition of growth at 10 µM (K562): 13%; inhibition of growth at 10 µM (Hs-578T): 13%; inhibition of growth at 10 µM (NCI-H23): 13%; inhibition of growth at 10 µM (IGROV-1): 13% |
| COc1cc2nc(-c3ccc(Cl)cc3)cc(OCCN3CCCC3)c2cc1OC | 3 | 3 | 3 | 3 | 3 | 3 | 3 | 3 | 3 | 3 | 3 | 3 | 3 | 3 | 3 | 3 | 3 | 3 | 3 | 3 | inhibition of growth at 10 µM (SK-MEL-2): 3%; inhibition of growth at 10 µM (MDA-MB-435): 3%; inhibition of growth at 10 µM (MDA-MB-231): 3%; inhibition of growth at 10 µM (SK-OV-3): 3%; inhibition of growth at 10 µM (COLO 205): 3%; inhibition of growth at 10 µM (Malme-3M): 3%; inhibition of growth at 10 µM (BT-549): 3%; inhibition of growth at 10 µM (SN12C): 3%; inhibition of growth at 10 µM (LOX IMVI): 3%; inhibition of growth at 10 µM (SF-295): 3%; inhibition of growth at 10 µM (SF-268): 3%; inhibition of growth at 10 µM (HOP-62): 3%; inhibition of growth at 10 µM (K562): 3%; inhibition of growth at 10 µM (Hs-578T): 3%; inhibition of growth at 10 µM (NCI-H23): 3%; inhibition of growth at 10 µM (IGROV-1): 3% |
| COc1cc2nc(-c3ccc(Cl)cc3)cc(OCCN3CCCCC3)c2cc1OC | 3 | 3 | 3 | 3 | 3 | 3 | 3 | 3 | 3 | 3 | 3 | 3 | 3 | 3 | 3 | 3 | 3 | 3 | 3 | 3 | inhibition of growth at 10 µM (SK-MEL-2): 3%; inhibition of growth at 10 µM (MDA-MB-435): 3%; inhibition of growth at 10 µM (MDA-MB-231): 3%; inhibition of growth at 10 µM (SK-OV-3): 3%; inhibition of growth at 10 µM (COLO 205): 3%; inhibition of growth at 10 µM (Malme-3M): 3%; inhibition of growth at 10 µM (BT-549): 3%; inhibition of growth at 10 µM (SN12C): 3%; inhibition of growth at 10 µM (LOX IMVI): 3%; inhibition of growth at 10 µM (SF-295): 3%; inhibition of growth at 10 µM (SF-268): 3%; inhibition of growth at 10 µM (HOP-62): 3%; inhibition of growth at 10 µM (K562): 3%; inhibition of growth at 10 µM (Hs-578T): 3%; inhibition of growth at 10 µM (NCI-H23): 3%; inhibition of growth at 10 µM (IGROV-1): 3% |

From ChEMBL document CHEMBL4732237, “Discovery of 4-alkoxy-2-aryl-6,7-dimethoxyquinolines as a new class of topoisomerase I inhibitors endowed with potent in vitro anticancer activity” (2021)
